Calls of active or inactive are those of the source. The calls are words filed in the database; no cut-off is given here.
Tests used:
[1] = target: T1, C-C chemokine receptor type 5 (Homo sapiens, UniProt P51681); assay: Antagonist activity at human TEV cleavage site-linked CCR5 expressed in human U2OS cells harboring beta-lactamase reporter gene assessed as inhibition of CCL3-induced beta-arrestin recruitment at 1 uM incubated for 30 mins followed by CCL3 stimulation and measured after 16 hrs by Tango assay relative to control; format: cell-based
Target sequence in this assay (P51681 whole entry, looked up): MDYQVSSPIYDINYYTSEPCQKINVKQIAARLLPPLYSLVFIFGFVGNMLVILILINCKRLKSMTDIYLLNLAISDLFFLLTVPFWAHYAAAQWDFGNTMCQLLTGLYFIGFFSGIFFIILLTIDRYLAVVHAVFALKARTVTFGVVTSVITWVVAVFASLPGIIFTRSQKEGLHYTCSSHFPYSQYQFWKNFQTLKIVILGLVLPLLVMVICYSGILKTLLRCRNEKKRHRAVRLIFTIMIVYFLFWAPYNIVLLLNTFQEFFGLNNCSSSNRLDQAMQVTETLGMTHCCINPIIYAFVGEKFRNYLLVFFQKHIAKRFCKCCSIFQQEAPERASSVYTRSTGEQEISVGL

[2] = target: T1, C-C chemokine receptor type 5; assay: Antagonist activity at human TEV cleavage site-linked CCR5 expressed in human U2OS cells harboring beta-lactamase reporter gene assessed as inhibition of CCL3-induced beta-arrestin recruitment incubated for 30 mins followed by CCL3 stimulation and measured after 16 hrs by Tango assay; format: cell-based
Target sequence in this assay (P51681 whole entry): as the sequence (P51681 whole entry, looked up) above

[3] = target: T2, C-C chemokine receptor type 2 (Homo sapiens, UniProt P41597); assay: Displacement of [3H]-CCR2-RA-[R] from human CCR2 expressed in human U2OS cells incubated for 2 hrs by scintillation spectrometric method; format: cell-based
Target sequence in this assay (P41597 whole entry): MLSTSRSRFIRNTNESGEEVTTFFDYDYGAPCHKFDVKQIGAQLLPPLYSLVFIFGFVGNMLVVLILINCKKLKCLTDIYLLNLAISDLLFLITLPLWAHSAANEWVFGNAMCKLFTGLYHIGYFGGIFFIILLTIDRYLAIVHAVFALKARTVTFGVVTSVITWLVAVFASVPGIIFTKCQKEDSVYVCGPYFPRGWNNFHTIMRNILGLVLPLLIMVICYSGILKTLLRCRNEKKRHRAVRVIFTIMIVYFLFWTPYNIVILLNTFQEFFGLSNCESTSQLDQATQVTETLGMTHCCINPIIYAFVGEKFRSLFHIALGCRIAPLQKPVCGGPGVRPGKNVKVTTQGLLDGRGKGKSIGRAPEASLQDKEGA

[4] = target: T2, C-C chemokine receptor type 2; assay: Antagonist activity at human TEV cleavage site-linked CCR2b expressed in human U2OS cells harboring beta-lactamase reporter gene assessed as inhibition of CCL2-induced beta-arrestin recruitment incubated for 30 mins followed by CCL2 stimulation and measured after 16 hrs by Tango assay; format: cell-based
Method in brief: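 Tango CCR2b-bla U2OS cells: 10 000 cells/well in FreeStyle medium, 30 min preincubation at room temperature with increasing antagonist concentrations (DMSO ≤0.5%), then 16 h with CCL2 at EC80 (5 nM), 37 °C, 5% CO2. LiveBLAzer-FRET B/G substrate 2 h at room temperature; 460/535 nm emission ratio at 400 nm excitation. IC50 by nonlinear regression.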
Target sequence in this assay (P41597 whole entry): as above

[5] = species on record: Homo sapiens; assay: Selectivity ratio of IC50 for human TEV cleavage site-linked CCR5 expressed in human U2OS cells to IC50 for human TEV cleavage site-linked CCR2b expressed in human U2OS cells; format: cell-based
[6] = target: T2, C-C chemokine receptor type 2; assay: Non-competitive insurmountable antagonist activity at human CCR2 expressed in human U2OS cell membranes assessed as Emax for CCL2-stimulated [35S]GTPgammaS binding at 10 nM preincubated for 30 mins followed by [35S]GTPgammaS addition and measured after 90 mins (reference value: 107 +/- 2%); format: functional
Target sequence in this assay (P41597 whole entry, looked up): as the sequence (P41597 whole entry) above

[7] = target: T2, C-C chemokine receptor type 2; assay: Non-competitive insurmountable antagonist activity at human CCR2 expressed in human U2OS cell membranes assessed as Emax for CCL2-stimulated [35S]GTPgammaS binding at 1 nM preincubated for 30 mins followed by [35S]GTPgammaS addition and measured after 90 mins (reference value: 107 +/- 2%); format: functional
Target sequence in this assay (P41597 whole entry, looked up): as the sequence (P41597 whole entry) above

[8] = target: T2, C-C chemokine receptor type 2; assay: Non-competitive insurmountable antagonist activity at human CCR2 expressed in human U2OS cell membranes assessed as Emax for CCL2-stimulated [35S]GTPgammaS binding at 3 nM preincubated for 30 mins followed by [35S]GTPgammaS addition and measured after 90 mins (reference value: 107 +/- 2%); format: functional
Target sequence in this assay (P41597 whole entry, looked up): as the sequence (P41597 whole entry) above

[9] = target: T1, C-C chemokine receptor type 5; assay: Non-competitive insurmountable antagonist activity at human CCR5 expressed in human U2OS cell membranes assessed as Emax for CCL3-stimulated [35S]GTPgammaS binding at 100 nM preincubated for 30 mins followed by [35S]GTPgammaS addition and measured after 90 mins (reference value: 108 +/- 2%); format: functional
Target sequence in this assay (P51681 whole entry, looked up): as the sequence (P51681 whole entry, looked up) above

[10] = target: T1, C-C chemokine receptor type 5; assay: Non-competitive insurmountable antagonist activity at human CCR5 expressed in human U2OS cell membranes assessed as Emax for CCL3-stimulated [35S]GTPgammaS binding at 300 nM preincubated for 30 mins followed by [35S]GTPgammaS addition and measured after 90 mins (reference value: 108 +/- 2%); format: functional
Target sequence in this assay (P51681 whole entry, looked up): as above

[11] = target: T1, C-C chemokine receptor type 5; assay: Non-competitive insurmountable antagonist activity at human CCR5 expressed in human U2OS cell membranes assessed as Emax for CCL3-stimulated [35S]GTPgammaS binding at 30 nM preincubated for 30 mins followed by [35S]GTPgammaS addition and measured after 90 mins (reference value: 108 +/- 2%); format: functional
Target sequence in this assay (P51681 whole entry, looked up): as above

[12] = target: T2, C-C chemokine receptor type 2; assay: Inverse agonist activity at human CCR2 assessed as reduction in [35S]GTPgammaS binding at 1 uM relative to control; format: functional; set-up: scale not given: the % may be the effect or the level left
Target sequence in this assay (P41597 whole entry, looked up): as the sequence (P41597 whole entry) above

[13] = target: T2, C-C chemokine receptor type 2; assay: Non-competitive insurmountable antagonist activity at human CCR2 expressed in human U2OS cell membranes assessed as Emax for CCL2-stimulated [35S]GTPgammaS binding at 30 nM preincubated for 30 mins followed by [35S]GTPgammaS addition and measured after 90 mins (reference value: 107 +/- 2%); format: functional
Target sequence in this assay (P41597 whole entry, looked up): as the sequence (P41597 whole entry) above

[14] = target: T2, C-C chemokine receptor type 2; assay: Non-competitive insurmountable antagonist activity at human CCR2 expressed in human U2OS cell membranes assessed as Emax for CCL2-stimulated [35S]GTPgammaS binding at 100 nM preincubated for 30 mins followed by [35S]GTPgammaS addition and measured after 90 mins (reference value: 107 +/- 2%); format: functional
Target sequence in this assay (P41597 whole entry, looked up): as the sequence (P41597 whole entry) above

[15] = target: T1, C-C chemokine receptor type 5; assay: Non-competitive insurmountable antagonist activity at human CCR5 expressed in human U2OS cell membranes assessed as Emax for CCL3-stimulated [35S]GTPgammaS binding at 1000 nM preincubated for 30 mins followed by [35S]GTPgammaS addition and measured after 90 mins (reference value: 108 +/- 2%); format: functional
Target sequence in this assay (P51681 whole entry, looked up): as the sequence (P51681 whole entry, looked up) above

[16] = target: T2, C-C chemokine receptor type 2; assay: Antagonist activity at CCR2b in human THP1 cells assessed as inhibition of human MCP1 induced calcium flux by fluo-4 dye based fluorescence assay; format: functional, cell-based
Target sequence in this assay (P41597 whole entry): as the sequence (P41597 whole entry) above

Structure (SMILES) | inhibition [1] | Ki ([3]; read-out: Ki) [nM] | also measured
Cc1ccc(-c2ccc3c(c2)C=C(C(=O)Nc2ccc(C[N+](C)(C)C4CCOCC4)cc2)CCC3)cc1 | Active |  | IC50 ([2]; read-out: IC50): 6 nM
CC(C)c1[nH]c2nc(N)nn2c(=O)c1Cc1ccc(Cl)c(Br)c1 | > 70% | 0.4 | IC50 ([2]; read-out: pIC50 (converted)): 112 nM; IC50 [4]: 4 nM; Ratio IC50 [5]: 29; Emax [6]: 33%; Emax [7]: 72%; Emax [8]: 51%; Emax [9]: 58%; Emax [10]: 35%; Emax [11]: 81%; Activity [12]: 7 to 8%
Nc1nc2[nH]c(C3CC3)c(Cc3ccccc3Cl)c(=O)n2n1 | 27% | 14.5 | 
O=C(O)c1ccccc1Oc1ccc(Cl)cc1NS(=O)(=O)c1ccc(Cl)c(Cl)c1 | < 50% |  | 
Nc1nc2[nH]c(CCc3ccccc3)c(Cc3cccc(Cl)c3)c(=O)n2n1 |  | 52.3 | Ki ([3]; read-out: pKi (converted)): 51.3 nM
Cc1ccccc1Cc1c(C2CC2)[nH]c2nc(N)nn2c1=O | 28% | 15.7 | 
CC(C)c1[nH]c2nc(N)nn2c(=O)c1Cc1cccc(Cl)c1 | > 70% | 1.9 | IC50 ([2]; read-out: pIC50 (converted)): 275 nM
Nc1nc2[nH]c(C3CC3)c(Cc3ccc(Cl)c(Cl)c3)c(=O)n2n1 | > 70% | 0.4 | IC50 ([2]; read-out: pIC50 (converted)): 214 nM
CC(=O)C1=C(O)C(=O)N(c2ccc(Cl)cc2F)[C@@H]1C1CCCCC1 | < 50% |  | IC50 ([2]; read-out: IC50): 703 nM
Nc1nc2[nH]c(C3CCCC3)c(Cc3cccc(Cl)c3)c(=O)n2n1 | > 70% | 1.6 | IC50 ([2]; read-out: pIC50 (converted)): 372 nM
CCC(CC)Cc1[nH]c2nc(N)nn2c(=O)c1Cc1cccc(Cl)c1 | 29% | 6.4 | 
Cc1ccc(Cc2c(C3CC3)[nH]c3nc(N)nn3c2=O)cc1 |  | 3.5 | 
O=c1c(Cc2cccc(Cl)c2)c(C2CC2)[nH]c2ncnn12 | 60% | 1.7 | 
CCCc1[nH]c2nc(N)nn2c(=O)c1Cc1cccc(Cl)c1 | 64% | 3.6 | Ki ([3]; read-out: pKi (converted)): 3.47 nM
CC[C@@H](c1ccc(F)c(F)c1)n1c(C(=O)OC)c(-c2ccno2)[nH]c1=S | < 50% |  | 
Cc1[nH]c2nc(N)nn2c(=O)c1Cc1cccc(Cl)c1 |  | 17.2 | Ki ([3]; read-out: pKi (converted)): 16.6 nM
Nc1nc2[nH]c(C3CC3)c(Cc3cccc(C(F)(F)F)c3)c(=O)n2n1 | 36% | 5.9 | Ki ([3]; read-out: pKi (converted)): 5.5 nM
Cc1cccc(Cc2c(C3CC3)[nH]c3nc(N)nn3c2=O)c1 | 62% | 2.5 | 
COc1ccc(Cc2c(C3CC3)[nH]c3nc(N)nn3c2=O)cc1 |  | 20.9 | 
CC(C)c1[nH]c2nc(N)nn2c(=O)c1Cc1cc(Cl)ccc1Cl | 20% | 22.5 | 
Cc1nc2[nH]c(C3CC3)c(Cc3cccc(Cl)c3)c(=O)n2n1 | 35% | 3.5 | 

Structure (SMILES) | inhibition [1] | Ki ([3]; read-out: Ki) [nM] | also measured
Nc1nc2[nH]c(C3CC3)c(Cc3cccc(F)c3)c(=O)n2n1 | 43% | 3.4 | 
Nc1nc2[nH]c(-c3ccccc3)c(Cc3cccc(Cl)c3)c(=O)n2n1 |  | 26.7 | 
COc1cccc(Cc2c(C3CC3)[nH]c3nc(N)nn3c2=O)c1 |  | 13 | 
CCCCCc1[nH]c2nc(N)nn2c(=O)c1Cc1cccc(Cl)c1 | 38% | 7.2 | 
Nc1nc2[nH]c(C3CC3)c(Cc3cccc(Br)c3)c(=O)n2n1 | 60% | 0.9 | Ki ([3]; read-out: pKi (converted)): 0.832 nM
Cc1ccc(-c2[nH]c3nc(N)nn3c(=O)c2Cc2cccc(Cl)c2)cc1 |  | 159 | Ki ([3]; read-out: pKi (converted)): 155 nM
CCCCCCCc1[nH]c2nc(N)nn2c(=O)c1Cc1cccc(Cl)c1 |  | 178 | Ki ([3]; read-out: pKi (converted)): 174 nM
Nc1nc2[nH]c(C3CC3)c(Cc3ccc(F)cc3)c(=O)n2n1 | 31% | 4.1 | 
CCCCc1[nH]c2nc(N)nn2c(=O)c1Cc1cccc(Cl)c1 | > 70% | 2.3 | IC50 ([2]; read-out: pIC50 (converted)): 513 nM
CC(C)c1[nH]c2nc(N)nn2c(=O)c1Cc1cc(Br)cc(Br)c1 | 64% | 2.1 | 
CCCCCCc1[nH]c2nc(N)nn2c(=O)c1Cc1cccc(Cl)c1 |  | 22 | 
CCc1[nH]c2nc(N)nn2c(=O)c1Cc1cccc(Cl)c1 | 29% | 4 | 
CC(C)c1[nH]c2nc(N)nn2c(=O)c1Cc1cc(Cl)cc(Cl)c1 | > 70% | 2.2 | IC50 ([2]; read-out: pIC50 (converted)): 324 nM
Nc1nc2[nH]c(C3CC3)c(Cc3ccc(Cl)cc3)c(=O)n2n1 | 31% | 1.8 | 
CC(C)c1[nH]c2nc(N)nn2c(=O)c1Cc1ccc(Cl)c(Cl)c1 | > 70% | 0.6 | IC50 ([2]; read-out: pIC50 (converted)): 123 nM
CC(C)c1[nH]c2nc(N)nn2c(=O)c1Cc1cccc(Cl)c1Cl | > 70% | 1.6 | IC50 ([2]; read-out: pIC50 (converted)): 81.3 nM; IC50 [4]: 21 nM; Ratio IC50 [5]: 4; Emax [6]: 91%; Emax [13]: 75%; Emax [14]: 50%; Emax [9]: 79%; Emax [10]: 56%; Emax [15]: 25%; Activity [12]: 7 to 8%
COc1ccccc1Cc1c(C2CC2)[nH]c2nc(N)nn2c1=O |  | 105 | 
Nc1nc2[nH]c(C3CC3)c(Cc3ccc(Br)cc3)c(=O)n2n1 | 14% | 1.5 | 
Nc1nc2[nH]c(C3CC3)c(Cc3ccccc3)c(=O)n2n1 | 35% | 5.9 | Ki ([3]; read-out: pKi (converted)): 5.37 nM
Nc1nc2[nH]c(C3CC3)c(Cc3cccc(Cl)c3)c(=O)n2n1 | > 70% | 1.3 | IC50 [16]: 16 to 20 nM; IC50 ([2]; read-out: pIC50 (converted)): 575 nM; IC50 [4]: 10 nM
Nc1nc2[nH]c(C3CC3)c(Cc3cccc(I)c3)c(=O)n2n1 | 66% | 0.9 | 

From ChEMBL document CHEMBL4321857, “Synthesis and Pharmacological Evaluation of Triazolopyrimidinone Derivatives as Noncompetitive, Intracellular Antagonists for CC Chemokine Receptors 2 and 5” (J Med Chem, 2019)
